For one assay, the system named is HT-29. The assay is described as follows: Cytotoxicity against human HT-29 cells assessed as cell growth inhibition after 72 hrs by MTT assay. It is filed as functional, cell-based. The settings on record: HT-29, 72 h. The gist of the method: (§1)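 Cancer lines grown in MEM with 10% FBS. About 4 × 10³ cells/well were seeded in MEM and incubated 24 h at 37 °C, 5% CO₂. Compounds were then added at final concentrations and exposure ran 72 h. MTT was added for 4 h at 37 °C and formazan dissolved in DMSO. Absorbance was read at 492 nm against a 630 nm reference. IC50 is the average of three determinations.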

A further assay relates to MDA-MB-231. As to the kind of experiment: Cytotoxicity against human MDA-MB-231 cells assessed as cell growth inhibition after 72 hrs by MTT assay. It is filed as functional, cell-based. The conditions noted are these: MDA-MB-231, 72 h. The gist of the method:
as §1

For another assay, the system named is NCI-H460. As to the kind of experiment: Cytotoxicity against human H460 cells assessed as cell growth inhibition after 72 hrs by MTT assay. The conditions noted are these: NCI-H460, 72 h. The assay is classed as functional, cell-based. The gist of the method: as §1
For a further assay, the system named is WI-38. As to the kind of experiment: Cytotoxicity against human WI38 cells assessed as cell growth inhibition after 72 hrs by MTT assay. It is filed as cell-based. The conditions noted are these: WI-38, 72 h. The gist of the method:
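WI-38 normal human fetal lung fibroblasts were seeded at about 4 × 10³ cells/well and held 24 h at 37 °C, 5% CO₂, then exposed to compounds for 72 h. MTT was given for 4 h at 37 °C and formazan dissolved in DMSO. A492 was read with a 630 nm reference, and IC50 was averaged from three runs.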

In the next assay the test system is SMMC-7721. The assay is described as follows: Cytotoxicity against human SMMC7721 cells assessed as cell growth inhibition after 72 hrs by MTT assay. The assay is classed as functional, cell-based. The conditions noted are these: SMMC-7721, 72 h. The gist of the method:
as §1

As to `CN(C)CCN1C(=O)/C(=C/c2ccc(O)cc2)SC1=S`, the IC50 in the assay with HT-29 worked out at 59.7 µM; in the assay with MDA-MB-231, 84.2 µM; with NCI-H460, 46.1 µM.

For the compound `Cc1ccc2c(c1)/C(=c1/sc(=Cc3ccc4c(c3)OCO4)c(=O)n1CCN(C)C)C(=O)N2`, the values for the concentration for half-maximal inhibition (IC50) in the assay with HT-29, in the assay with MDA-MB-231 and in the assay with NCI-H460 were 1.03 µM, 8.1 µM and 4.03 µM, respectively.

Turning to `CN(C)CCn1c(=O)c(=Cc2ccc3c(c2)OCO3)s/c1=C1\C(=O)Nc2cc(F)ccc21`, the values for the IC50 in the assay on HT-29, in the assay on MDA-MB-231 and in the assay with NCI-H460 were 1.36 µM, 2.42 µM and 2.81 µM, respectively.

On to `CN(C)CCn1c(=O)c(=Cc2ccc(O)cc2)s/c1=C1\C(=O)Nc2ccccc21` (mixture of isomers), for which the half-inhibitory concentration (IC50) is 1.39 µM in the assay with HT-29, 4.28 µM with MDA-MB-231 and 0.98 µM in the assay with NCI-H460.

Consider `Cc1ccc2c(c1)/C(=c1/sc(=Cc3ccc(O)cc3)c(=O)n1CCN(C)C)C(=O)N2` (mixture of isomers), for which the 50% inhibitory concentration (IC50) is 2.29 µM in the assay with HT-29, 1.32 µM in the assay with MDA-MB-231 and 1.77 µM in the assay with NCI-H460.

Regarding `COc1cc(C=c2s/c(=C3\C(=O)Nc4ccc(F)cc43)n(CCN(C)C)c2=O)cc(OC)c1OC` (mixture of isomers), the IC50 with HT-29 was found to be 2.53 µM; in the assay with WI-38, 8.1 µM; in the assay with MDA-MB-231, 1.9 µM; in the assay with NCI-H460 it was 1.7 µM; in the assay with SMMC-7721, 6.06 µM.

Turning to `CCN(CC)CCCn1c(=O)c(=Cc2ccc3c(c2)OCO3)s/c1=C1\C(=O)Nc2ccc(C)cc21` (mixture of isomers), the IC50 in the assay with HT-29 is 2.11 µM; with MDA-MB-231, 3.1 µM; with NCI-H460 it was 1.86 µM.

Regarding `CCN(CC)CCCn1c(=O)c(=Cc2ccc(F)cc2F)s/c1=C1\C(=O)Nc2ccccc21` (mixture of isomers), the results for the half-inhibitory concentration (IC50) in the assay with HT-29, in the assay with MDA-MB-231 and in the assay on NCI-H460 were above 200 µM, above 200 µM and 5.47 µM, respectively.

For the compound `CCN(CC)CCCn1c(=O)c(=Cc2ccc(F)cc2F)s/c1=C1\C(=O)Nc2cc(F)ccc21` (mixture of isomers), the IC50 is 1.52 µM in the assay on HT-29, 2.1 µM in the assay on MDA-MB-231 and 2.33 µM in the assay on NCI-H460.

Turning to `CCN(CC)CCCn1c(=O)c(=Cc2ccc(F)cc2F)s/c1=C1\C(=O)Nc2ccc(Cl)cc21` (mixture of isomers), the IC50 in the assay with HT-29 is above 200 µM; in the assay on MDA-MB-231 it was above 200 µM; with NCI-H460, 6.1 µM.

As to `CCN(CC)CCCn1c(=O)c(=Cc2cc(OC)c(OC)c(OC)c2)s/c1=C1\C(=O)Nc2ccccc21` (mixture of isomers), the results for the IC50 in the assay on HT-29, with MDA-MB-231 and with NCI-H460 were 1.97 µM, 2.39 µM and 1.67 µM, respectively.

As for `CCN(CC)CCCn1c(=O)c(=Cc2cc(OC)c(OC)c(OC)c2)s/c1=C1\C(=O)Nc2ccc(C)cc21` (mixture of isomers), the IC50 in the assay with HT-29 was above 200 µM; with MDA-MB-231, above 200 µM; in the assay with NCI-H460, 2.67 µM.

In the case of `CN(C)CCn1c(=O)c(=Cc2ccc(O)cc2)s/c1=C1\C(=O)Nc2ccc(F)cc21` (mixture of isomers), the figures for the IC50 in the assay with HT-29, in the assay with MDA-MB-231 and in the assay with NCI-H460 were 1.48 µM, 4.2 µM and 1.27 µM, respectively.

Regarding `CN(C)CCn1c(=O)c(=Cc2ccc(O)cc2)s/c1=C1\C(=O)Nc2cc(F)ccc21` (mixture of isomers), the IC50 turned out to be 2.27 µM with HT-29, 3.45 µM in the assay on MDA-MB-231 and 1.43 µM in the assay on NCI-H460.

`CN(C)CCn1c(=O)c(=Cc2ccc(O)cc2)s/c1=C1\C(=O)Nc2ccc(Cl)cc21` (mixture of isomers): the results for the concentration for half-maximal inhibition (IC50) in the assay with HT-29, in the assay on MDA-MB-231 and with NCI-H460 were 2.46 µM, 3.25 µM and 2.03 µM, respectively.

Turning to `CN(C)CCn1c(=O)c(=Cc2ccc(O)cc2)s/c1=C1\C(=O)Nc2ccc(Br)cc21` (mixture of isomers), the 50% inhibitory concentration (IC50) in the assay on HT-29 was 1.92 µM; in the assay with MDA-MB-231 it was 2.52 µM; in the assay on NCI-H460 it was 1.11 µM.

On to `COc1ccc(C=c2s/c(=C3\C(=O)Nc4cc(F)ccc43)n(CCN(C)C)c2=O)cc1` (mixture of isomers), for which the concentration for half-maximal inhibition (IC50) amounted to 2.3 µM in the assay on HT-29, 2.09 µM with MDA-MB-231 and 2.2 µM with NCI-H460.

Regarding `CN(C)CCn1c(=O)c(=Cc2ccc(F)c(F)c2)s/c1=C1\C(=O)Nc2ccc(F)cc21` (mixture of isomers), the IC50 was determined as 3.09 µM in the assay with HT-29, 9.48 µM in the assay with MDA-MB-231 and 44.7 µM in the assay on NCI-H460.

Take `CN(C)CCn1c(=O)c(=Cc2ccc(F)c(F)c2)s/c1=C1\C(=O)Nc2cc(F)ccc21` (mixture of isomers): the IC50 in the assay with HT-29 came to 12.1 µM; in the assay with MDA-MB-231, 25 µM; with NCI-H460 it was 6.4 µM.

As to `Cc1ccc2c(c1)/C(=c1/sc(=Cc3ccc(F)c(F)c3)c(=O)n1CCN(C)C)C(=O)N2` (mixture of isomers), the figures for the IC50 in the assay with HT-29, with MDA-MB-231 and with NCI-H460 were 7.43 µM, above 200 µM and 59.7 µM, respectively.

For the compound `CN(C)CCn1c(=O)c(=Cc2ccc(F)cc2F)s/c1=C1\C(=O)Nc2cc(F)ccc21` (mixture of isomers), the half-maximal inhibitory concentration (IC50) with HT-29 amounted to 6.46 µM; in the assay with MDA-MB-231, 8.44 µM; with NCI-H460 it was 3.2 µM.

Regarding `COc1ccc(C=c2s/c(=C3\C(=O)Nc4ccc(Cl)cc43)n(CCN(C)C)c2=O)c(OC)c1` (mixture of isomers), the results for the IC50 in the assay on HT-29, in the assay with MDA-MB-231 and with NCI-H460 were 1.53 µM, 3.83 µM and 10.6 µM, respectively.

As to `COc1ccc(C=c2s/c(=C3\C(=O)Nc4cc(F)ccc43)n(CCN(C)C)c2=O)c(OC)c1` (mixture of isomers), the IC50 with HT-29 is 0.868 µM; in the assay with WI-38 it was 3.01 µM; in the assay with MDA-MB-231, 4.83 µM; in the assay on NCI-H460, 20.5 µM; in the assay with SMMC-7721 it was 6.81 µM.

With `COc1ccc(OC)c(C=c2s/c(=C3\C(=O)Nc4cc(F)ccc43)n(CCN(C)C)c2=O)c1` (mixture of isomers), the IC50 came out at 4.45 µM with HT-29, 14.5 µM in the assay on MDA-MB-231 and 7.15 µM in the assay with NCI-H460.

As for `COc1ccc(OC)c(C=c2s/c(=C3\C(=O)Nc4ccccc43)n(CCN(C)C)c2=O)c1` (mixture of isomers), the half-maximal inhibitory concentration (IC50) in the assay with HT-29 worked out at 96 µM; in the assay on MDA-MB-231, 21 µM; in the assay on NCI-H460, 63.7 µM.

With `CN(C)CCn1c(=O)c(=Cc2ccc3c(c2)OCO3)s/c1=C1\C(=O)Nc2ccccc21` (mixture of isomers), the 50% inhibitory concentration (IC50) in the assay on HT-29 is 0.7 µM; in the assay on WI-38, 1.77 µM; in the assay on MDA-MB-231 it was 3.23 µM; in the assay on NCI-H460, 0.82 µM; in the assay with SMMC-7721, 2.74 µM.

Regarding `CCN(CC)CCCn1c(=O)c(=Cc2cc(OC)c(OC)c(OC)c2)s/c1=C1\C(=O)Nc2cc(F)ccc21` (mixture of isomers), the IC50 in the assay on HT-29 was above 200 µM; in the assay on MDA-MB-231 it was above 200 µM; in the assay on NCI-H460, 1.41 µM.

Turning to `CCN(CC)CCCn1c(=O)c(=Cc2cc(OC)c(OC)c(OC)c2)s/c1=C1\C(=O)Nc2ccc(Cl)cc21` (mixture of isomers), the figures for the half-maximal inhibitory concentration (IC50) in the assay with HT-29, in the assay with MDA-MB-231 and in the assay with NCI-H460 were above 200 µM, above 200 µM and 2.99 µM, respectively.

For `CCN(CC)CCCn1c(=O)c(=Cc2ccccc2O)s/c1=C1\C(=O)Nc2ccccc21` (mixture of isomers), the IC50 in the assay on HT-29, with MDA-MB-231 and in the assay on NCI-H460 was above 200 µM throughout.

In the case of `CCN(CC)CCCn1c(=O)c(=Cc2ccccc2O)s/c1=C1\C(=O)Nc2ccc(C)cc21` (mixture of isomers), the IC50 with HT-29 stood at 8.07 µM; in the assay with MDA-MB-231, 15.9 µM; with NCI-H460, 11.3 µM.

As to `CCN(CC)CCCn1c(=O)c(=Cc2ccccc2O)s/c1=C1\C(=O)Nc2ccc(Br)cc21` (mixture of isomers), the figures for the IC50 in the assay on HT-29, in the assay with MDA-MB-231 and in the assay on NCI-H460 were 18.1 µM, 19.9 µM and 51.7 µM, respectively.

Source of the values: ChEMBL document CHEMBL1806409, “Design, synthesis and biological evaluation of novel 4-thiazolidinones containing indolin-2-one moiety as potential antitumor agent” (Eur J Med Chem, 2011).
